Data set [1] addresses T1, Probable periplasmic serine endoprotease DegP-like (Chlamydia trachomatis, UniProt P18584).
T1 sequence (P18584 whole entry): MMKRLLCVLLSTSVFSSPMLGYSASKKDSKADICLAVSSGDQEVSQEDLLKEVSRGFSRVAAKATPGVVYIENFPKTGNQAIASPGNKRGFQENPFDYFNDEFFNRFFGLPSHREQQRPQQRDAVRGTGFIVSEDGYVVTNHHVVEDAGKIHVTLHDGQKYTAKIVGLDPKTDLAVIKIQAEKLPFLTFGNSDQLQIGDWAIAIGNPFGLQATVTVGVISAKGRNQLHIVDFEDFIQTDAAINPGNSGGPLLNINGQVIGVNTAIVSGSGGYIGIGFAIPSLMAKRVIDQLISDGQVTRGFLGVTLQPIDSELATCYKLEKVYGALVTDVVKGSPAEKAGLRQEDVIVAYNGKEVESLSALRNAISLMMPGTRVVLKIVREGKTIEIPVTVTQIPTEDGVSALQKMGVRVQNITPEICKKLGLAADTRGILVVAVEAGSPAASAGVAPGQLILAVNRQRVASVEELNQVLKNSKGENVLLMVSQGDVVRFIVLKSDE
Description: Inhibition of recombinant Chlamydia trachomatis HtrA serine protease using MeOCoum-ENLHLPLPI1F-D as substrate measured after 30 mins.

In data set [2] the test system is HEp-2. Description: Cytotoxicity against human HEp-2 cells assessed as reduction in cell viability measured after 24 hrs by MTS assay. Format: toxicity, cell-based. The note with it: hep-2, 24 h. A digest of the protocol: (§1)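 HEp-2 cells plated at 5000/well, treated 24 h after plating with 25 or 100 µM inhibitor, 1% v/v DMSO or medium alone, triplicate; after 24 h exposure, MTS/PMS added for 4 h and A490 read; viability expressed relative to DMSO control; mean ± SEM, n = 3.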
(In general: Tetrazolium dyes change colour on reduction, which living cells bring about.)

The test system of data set [3] is Chlamydia trachomatis. Description: Antibacterial activity against Chlamydia trachomatis D/UW-3/Cx infected in human HEp-2 cells assessed as reduction in bacterial titer below threshold at 50 uM administered at 16 hrs post infection and measured 44 hrs post infection. The note with it: time 28.0 hrs. In kind it is functional, organism-based. The method, boiled down:
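C. trachomatis D (D/UW-3/Cx) in monolayers seeded 20,000 cells/well 24 h before infection; synchronised at 500 × g, 28 °C, 30 min; treated at 16 h PI (25, 50, 100 µM, triplicate) beside 1% v/v DMSO and media controls; harvested 44 h PI, passaged onto fresh monolayers, fixed, stained; IFU/mL compared against limit of detection.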

In data set [4] the test system is HEp-2. The data set can be described thus: Cytotoxicity against human HEp-2 cells assessed as reduction in cell viability by measuring MTS reduction at 25 uM measured after 24 hrs by MTS assay relative to control. In kind it is toxicity, cell-based. As to conditions: hep-2, 24 h. A digest of the protocol:
as §1

For data set [5], the system named is Chlamydia pecorum. Description: Antibacterial activity against Chlamydia pecorum MC/MarsBar infected in human HEp-2 cells assessed as reduction in bacterial titre at 25 uM administered at 16 hrs post infection and measured 44 hrs post infection. In kind it is functional, organism-based. The note with it: time 28.0 hrs.
Data set [6] concerns HEp-2. Description: Cytotoxicity against human HEp-2 cells assessed as loss of cell integrity by measuring cytosolic LDH release at 25 to 100 uM […] by LDH assay. Format: toxicity, cell-based. The note with it: hep-2, 100 µM, dose 25-100 µM. A digest of the protocol:
(§2)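 HEp-2 cells at 5000/well, dosed 24 h after plating with 25 or 100 µM, 1% v/v DMSO or medium, triplicate; after 8 h treatment supernatant taken, incubated 30 min with CytoTox reagent then stop solution, A490 read; maximum release from untreated cells lysed with 0.8% v/v Triton X-100 45 min before harvest; extracellular LDH as % of maximum; n = 3.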

In data set [7] the test system is Chlamydia trachomatis. The data set can be described thus: Antibacterial activity against Chlamydia trachomatis D/UW-3/Cx infected in human HEp-2 cells assessed as reduction in bacterial titer at 25 to 100 uM administered at 16 hrs post infection and measured 44 hrs post infection. Format: functional, organism-based. As to conditions: dose 25-100 µM, time 28.0 hrs.

Data set [8] concerns Chlamydia pecorum. The data set can be described thus: Antibacterial activity against Chlamydia pecorum MC/MarsBar infected in human HEp-2 cells assessed as reduction in bacterial titre at 25 to 100 uM administered at 16 hrs post infection and measured 44 hrs post infection. Format: functional, organism-based. The note with it: dose 25-100 µM, time 28.0 hrs.
Data set [9] in a line: Cytotoxicity against human HEp-2 cells assessed as cell viability at 100 uM measured after 24 hrs by MTS assay relative to control. In kind it is toxicity, cell-based. As to conditions: read-out: Activity. The method, boiled down: as §1
Data set [10] deals with HEp-2. The data set can be described thus: Cytotoxicity against human HEp-2 cells assessed as loss of cell integrity by measuring cytosolic LDH release at 100 uM […] by LDH assay. Format: toxicity, cell-based. The note with it: hep-2, 100 µM. A digest of the protocol: as §2
(LDH leaks from cells whose membrane has failed.)

For data set [11], the target named is T2, Probable periplasmic serine endoprotease DegP-like (Chlamydia trachomatis) (UniProt P18584).
T2 sequence (whole entry): T1 sequence (P18584 whole entry)
Description: Potency index, ratio of JO146 IC50 to test compound IC50 for inhibition of recombinant Chlamydia trachomatis HtrA serine protease using MeOCoum-ENLHLPLPI1F-D as substrate measured after 30 mins.

Data set [12] is described as follows: Cytotoxicity against human HEp-2 cells assessed as cell viability at 25 to 100 uM measured after 24 hrs by MTS assay relative to control. As to conditions: dose 25-100 µM, read-out: Activity. Format: toxicity, cell-based. The method, boiled down: as §1
Data set [13] relates to HEp-2. Description: Cytotoxicity against human HEp-2 cells assessed as loss of cell integrity by measuring cytosolic LDH release at 25 to 100 uM […] by LDH assay relative to control. In kind it is toxicity, cell-based. The note with it: hep-2, 100 µM, dose 25-100 µM. A digest of the protocol:
as §2

The source made the active and inactive calls.

What is called IC50 is the point on the concentration scale where inhibition reaches its midpoint. `CC(C)C(NC(=O)[C@@H]1CCCN1C(=O)[C@@H](NC(=O)OC(C)(C)C)C(C)C)P(=O)(Oc1ccccc1)Oc1ccccc1` (some centres not stated): the IC50 in [1] was 21.9 µM.
Regarding `CC(C)C(NC(=O)[C@@H]1C[C@H](n2nnc(O)c2O)CN1C(=O)[C@@H](NC(=O)OC(C)(C)C)C(C)(C)C)P(=O)(Oc1ccccc1)Oc1ccccc1` (mixture of isomers), the Activity result in data set [2] is recorded as “Non-Toxic”. For the same compound, the IC50 in data set [1] was found to be 23 µM.
For `CC(C)C(NC(=O)[C@@H]1C[C@@H](c2ccccc2)CN1C(=O)[C@@H](NC(=O)OC(C)(C)C)C(C)(C)C)P(=O)(Oc1ccccc1)Oc1ccccc1` (mixture of isomers), the outcome in data set [3] and in data set [5] was Active. For the same compound, in data set [1], the IC50 was 59.5 µM. Moreover, the Activity in [4] is given as less than 30%; in [6], “Non-Toxic”.
With `CC(C)C(NC(=O)[C@@H]1C[C@@H](OC(=O)CCN)CN1C(=O)[C@@H](NC(=O)OC(C)(C)C)C(C)(C)C)P(=O)(Oc1ccccc1)Oc1ccccc1` (mixture of isomers), in data set [1], the IC50 worked out at 15.3 µM. Also, the Activity is on record as less than 30% in data set [4] and “Non-Toxic” in [6].
On the same counts, the results for `CC(C)C(NC(=O)[C@@H]1C[C@@H](O)CN1C(=O)[C@@H](NC(=O)OC(C)(C)C)C(C)(C)C)P(=O)(Oc1ccccc1)Oc1ccccc1` (mixture of isomers) are 14.2 µM, less than 30% and “Non-Toxic”.
For the compound `CC(=O)O[C@@H]1C[C@@H](C(=O)NC(C(C)C)P(=O)(Oc2ccccc2)Oc2ccccc2)N(C(=O)[C@@H](NC(=O)OC(C)(C)C)C(C)(C)C)C1` (mixture of isomers), the outcome in data set [3] and in data set [5] was Active. Moreover, the IC50 in data set [1] was 3.86 µM. For the same compound, the Activity is recorded as less than 30% in data set [4] and “Non-Toxic” in data set [6].
With `CC(C)C(NC(=O)[C@@H]1C[C@@H](n2nncc2C(N)=O)CN1C(=O)[C@@H](NC(=O)OC(C)(C)C)C(C)(C)C)P(=O)(Oc1ccccc1)Oc1ccccc1` (mixture of isomers), the Activity result in [2] is reported as “Non-Toxic”. Further, the outcome in [7] and in [8] was Active.
As to `CC(C)C(NC(=O)[C@@H]1CCCCN1C(=O)[C@@H](NC(=O)OC(C)(C)C)C(C)(C)C)P(=O)(Oc1ccccc1)Oc1ccccc1` (mixture of isomers), the viability at 24 h, 100 µM in [9] was 50%. Further, the result in [3] and in data set [5] was Active. The IC50 in data set [1] is 81.8 µM. Besides, the Activity in data set [4] is listed as less than 30%; in data set [6] it was “Non-Toxic”; in [10], “Non-Toxic”.
`CC(C)C(NC(=O)[C@@H]1CCCN1C(=O)[C@@H](NC(=O)OC(C)(C)C)C(C)(C)C)P(=O)(Oc1ccccc1)Oc1ccccc1` (some centres not stated): the IC50 in data set [1] stood at 15.9 µM. Besides, the Ratio IC50 in [11] came to 1.38.
Turning to `CC(C)C(NC(=O)[C@@H]1C[C@@H](n2nnc(O)c2O)CN1C(=O)[C@@H](NC(=O)OC(C)(C)C)C(C)(C)C)P(=O)(Oc1ccccc1)Oc1ccccc1` (mixture of isomers), in data set [2], the Activity result was “Non-Toxic”.
`CC(C)C(NC(=O)[C@@H]1C[C@@H](n2cc(C(N)=O)nn2)CN1C(=O)[C@@H](NC(=O)OC(C)(C)C)C(C)(C)C)P(=O)(Oc1ccccc1)Oc1ccccc1` (mixture of isomers): the Activity result in [2] was “Non-Toxic”.
Turning to `CC(C)C(NC(=O)[C@@H]1C[C@@H](n2cc(CO)nn2)CN1C(=O)[C@@H](NC(=O)OC(C)(C)C)C(C)(C)C)P(=O)(Oc1ccccc1)Oc1ccccc1` (mixture of isomers), the Activity result in data set [2] is “Non-Toxic”. Further, in data set [1], the IC50 turned out to be 79.7 µM. In addition, in data set [7], the outcome was Active.
For `CC(C)C(NC(=O)[C@@H]1C[C@@H](n2nncc2C(C)(C)O)CN1C(=O)[C@@H](NC(=O)OC(C)(C)C)C(C)(C)C)P(=O)(Oc1ccccc1)Oc1ccccc1` (mixture of isomers), in that order: “Non-Toxic”, 95.7 µM and “Active”.
Regarding `CC(C)C(NC(=O)[C@@H]1C[C@@H](C2CCCCC2)CN1C(=O)[C@@H](NC(=O)OC(C)(C)C)C(C)(C)C)P(=O)(Oc1ccccc1)Oc1ccccc1` (mixture of isomers), the outcome in [3] and in [5] was Active. In addition, in data set [1], the IC50 was 163 µM. Further, in [12], the viability at 24 h, up to 100 µM came out at 10%. Also, the Activity in data set [13] is given as 80%.
On to `CC(C)C(NC(=O)[C@@H]1C[C@H](n2cc(CO)nn2)CN1C(=O)[C@@H](NC(=O)OC(C)(C)C)C(C)(C)C)P(=O)(Oc1ccccc1)Oc1ccccc1` (mixture of isomers), for which the Activity entry in data set [2] was “Non-Toxic”.
Regarding `CC(C)C(NC(=O)[C@@H]1C[C@@H](n2cc(C(C)(C)O)nn2)CN1C(=O)[C@@H](NC(=O)OC(C)(C)C)C(C)(C)C)P(=O)(Oc1ccccc1)Oc1ccccc1` (mixture of isomers), the Activity result in data set [2] is “Non-Toxic”. Moreover, the IC50 in [1] came out at 71.6 µM.
`CC(C)C(NC(=O)[C@@H]1C[C@H](O)CN1C(=O)[C@@H](NC(=O)OC(C)(C)C)C(C)(C)C)P(=O)(Oc1ccccc1)Oc1ccccc1` (mixture of isomers): the IC50 in [1] worked out at 48.7 µM. Moreover, the figures for the Activity in [4] and in data set [6] were less than 30% and “Non-Toxic”, respectively.
For the compound `CC(C)C(NC(=O)[C@@H]1C[C@@H](OC(=O)CN)CN1C(=O)[C@@H](NC(=O)OC(C)(C)C)C(C)(C)C)P(=O)(Oc1ccccc1)Oc1ccccc1` (mixture of isomers), the IC50 in data set [1] stood at 13.9 µM. The Activity is recorded as less than 30% in data set [4] and “Non-Toxic” in data set [6].
For `CC(C)C(NC(=O)[C@@H]1C[C@H](n2nncc2C(C)(C)O)CN1C(=O)[C@@H](NC(=O)OC(C)(C)C)C(C)(C)C)P(=O)(Oc1ccccc1)Oc1ccccc1` (mixture of isomers), in data set [2], the Activity result is given as “Non-Toxic”. In addition, the IC50 in [1] was 30.3 µM. Moreover, the outcome in [7] and in data set [8] was Active.

These data come from ChEMBL document CHEMBL5154695, “Design, synthesis and biological evaluation of P2-modified proline analogues targeting the HtrA serine protease in Chlamydia” (Eur J Med Chem, 2022).
